Active and inactive are the calls of the source. No cut-off for these calls is given here.
Tests used:
Quadruplex DNA [1] = assay: Stabilization of c-Kit1 G4 quadruplex DNA assessed as change in melting temperature at 10 mol.equiv by circular dichroism melting assay; format: nucleic-acid assay
In short: (§1)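 CD melting from 20 to 100 °C at 1 °C/min, monitored at 264 nm (c-Kit1, c-Kit2, c-Myc, Tel23-p), 287 nm (Tel23-h) or 280 nm (hairpin). Ligand was at 10 mol equiv with folded DNA (15 μM G4, 30 μM hairpin). ΔTm is Tm with ligand minus Tm without, from curve fits, averaged over triplicates.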

Quadruplex DNA [2] = assay: Stabilization of c-Kit2 G4 quadruplex DNA assessed as change in melting temperature at 10 mol.equiv by circular dichroism melting assay; format: nucleic-acid assay; in short: as §1
Quadruplex DNA [3] = assay: Stabilization of human Tel23 G4 quadruplex DNA assessed as change in melting temperature at 10 mol.equiv by circular dichroism melting assay; format: nucleic-acid assay; in short: as §1
Quadruplex DNA [4] = assay: Displacement of Thiazole orange from c-Kit2 G4 quadruplex DNA incubated for 3 mins by spectrofluorimetry; format: nucleic-acid assay
In short: (§2)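 Pre-folded DNA (0.25 μM) in K phosphate/KCl buffer was mixed with thiazole orange: 0.50 μM for G4s, 0.75 μM for duplex. Ligand was added stepwise from 0.5 to 10 equiv, with 3 min equilibration at 20 °C after each addition. Excitation 495 nm; emission read at 543 nm. Displacement % = 100 − (F/F0 × 100). DC50 is the concentration giving 50% displacement.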

Quadruplex DNA [5] = assay: Displacement of Thiazole orange from parallel Tel23 G4 quadruplex DNA incubated for 3 mins by spectrofluorimetry; format: nucleic-acid assay; in short: as §2
Quadruplex DNA [6] = assay: Displacement of Thiazole orange from c-Kit2 G4 quadruplex DNA incubated for 3 mins by spectrofluorimetry relative to control; format: nucleic-acid assay; in short: as §2
Quadruplex DNA [7] = assay: Binding affinity at FAM/TAMRA-tagged parallel Tel21 G4 quadruplex DNA assessed as melting temperature at 2 uM by FRET melting assay (reference value: 55.4 +/- 0.2 degreeC); format: nucleic-acid assay
In short: (§3)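 Dual FAM/TAMRA-labelled oligos (0.2 μM) in 20 mM K phosphate pH 7.0 with 5 mM KCl, annealed 90 °C 5 min, slow-cooled overnight, held 4 °C 24 h. The Tel21 parallel form was annealed at high DNA concentration. Ligand 2 μM. Unlabelled ds12 duplex competitor at 0, 5 or 10 μM final. Tm was read from FRET melting curves.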

Quadruplex DNA [8] = assay: Binding affinity at FAM/TAMRA-tagged parallel Tel21 G4 quadruplex DNA assessed as melting temperature at 2 uM in presence of 25 fold excess duplex DNA by FRET melting assay (reference value: 55.4 +/- 0.2 degreeC); format: nucleic-acid assay; in short: as §3
Quadruplex DNA [9] = assay: Binding affinity at FAM/TAMRA-tagged parallel Tel21 G4 quadruplex DNA assessed as melting temperature at 2 uM in presence of 50 fold excess duplex DNA by FRET melting assay (reference value: 55.4 +/- 0.2 degreeC); format: nucleic-acid assay; in short: as §3
Quadruplex DNA [10] = assay: Binding affinity at FAM/TAMRA-tagged c-Kit2 G4 quadruplex DNA assessed as melting temperature at 2 uM in presence of 50 fold excess duplex DNA by FRET melting assay (reference value: 69.7 +/- 0.3 degreeC); format: nucleic-acid assay; in short: as §3
U2OS [11] = assay: Cytotoxicity against human U2OS cells assessed as reduction in cell viability incubated for 1 hr followed by 48 hrs of recovery in drug free medium by MTT assay; format: functional, cell-based
In short: (§4)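 Cells grown in DMEM with 10% FBS and 1% glutamine at 37 °C, 5% CO2, and seeded 25 × 10^4 per well. Treatment began 24 h after seeding and lasted 1 or 24 h, followed by 48 h in drug-free medium. MTT was added for 1 h at 37 °C, then DMSO solubilization and absorbance at 595 nm. IC50 came from linear regression; two independent experiments, each in triplicate.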

HeLa = assay: Cytotoxicity against human HeLa cells assessed as reduction in cell viability incubated for 1 hr followed by 48 hrs of recovery in drug free medium by MTT assay; format: functional, cell-based; in short: as §4
Quadruplex DNA [12] = assay: Stabilization of G4 quadruplex DNA in human U2OS cells assessed as increase in number of G4 foci at 2 uM incubated for 24 hrs by immunofluorescence microscopy; format: cell-based
Quadruplex DNA [13] = assay: Stabilization of G4 quadruplex DNA in human U2OS cells assessed as change in size of BG4 foci at 2 uM incubated for 24 hrs by immunofluorescence microscopy; format: cell-based
Quadruplex DNA [14] = assay: Stabilization of G4 quadruplex DNA in human U2OS cells assessed as colocalization of TRF2/[…] foci at 2 uM incubated for 24 hrs by immunofluorescence microscopy (reference value: 18.4 +/- 2.81%); format: cell-based
Quadruplex DNA [15] = assay: Stabilization of G4 quadruplex DNA in human U2OS cells assessed as TRF2 foci per cell at 2 uM incubated for 24 hrs by immunofluorescence microscopy (reference value: 15.8 +/- 2.6%); format: cell-based
U2OS [16] = assay: Induction of DNA:RNA hybrid formation in human U2OS cells assessed as increase in R loop formation at 10 uM incubated for 30 mins by S9.6 immunofluorescence microscopy; format: functional, cell-based
In short: (§5)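 U2OS cells were treated at 10 μM for 5–60 min, 24 h after seeding, then fixed in cold methanol and permeabilized with acetone. Stained with S9.6 antibody and anti-nucleolin. The nucleolar signal was subtracted from total nuclear S9.6 fluorescence, and values were normalized to the untreated mean; two biological replicates.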

U2OS [17] = assay: Induction of DNA:RNA hybrid formation in human U2OS cells assessed as increase in R loop formation at 10 uM incubated for 60 mins by S9.6 immunofluorescence microscopy; format: functional, cell-based; in short: as §5
U2OS [18] = assay: Induction of DNA damage in human U2OS cells assessed as increase in phosphorylated 53BPI foci colocalization with gammaH2AX foci at 10 uM incubated for 4 hrs by immunofluorescence microscopy; format: functional, cell-based
In short: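 U2OS cells were treated with 10 μM for 4 h, pre-extracted 3 min with CSK buffer containing 0.5% Triton X-100, and fixed in 2% paraformaldehyde. Co-stained 1 h for 53BP1 and γH2AX, with DAPI counterstain. Foci were counted per nucleus and normalized to the untreated mean, across three biological replicates.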

U2OS [19] = assay: Induction of genome instability in human U2OS cells assessed as fold increase in micronuclei formation per 100 cells at 10 uM incubated for 24 hrs by immunofluorescence microscopy relative to control; format: functional
In short: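 U2OS cells were treated for 24 h, fixed in 4% paraformaldehyde, permeabilized with 0.5% Triton X-100, and stained with DAPI. Micronuclei were counted per 100 cells.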

Quadruplex DNA [20] = assay: Effect on c-Kit2 G4 quadruplex DNA architecture at 10 mol.equiv by circular dichroism spectral analysis; format: nucleic-acid assay
In short: (§6)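 CD spectra of 15 μM G4s or 30 μM hairpin in 20 mM K phosphate pH 7.0 with 5 mM KCl, after annealing. Recorded at 20 °C over 230–360 nm, three scans averaged, buffer baseline subtracted. Ligand was added at 10 mol equiv to the folded DNA from a 10 mM DMSO stock.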

Quadruplex DNA [21] = assay: Effect on c-Myc G4 quadruplex DNA architecture at 10 mol.equiv by circular dichroism spectral analysis; format: nucleic-acid assay; in short: as §6
Quadruplex DNA [22] = assay: Effect on parallel Tel23 G4 quadruplex DNA architecture at 10 mol.equiv by circular dichroism spectral analysis; format: nucleic-acid assay; in short: as §6
Quadruplex DNA [23] = assay: Effect on human Tel23 G4 quadruplex DNA architecture at 10 mol.equiv by circular dichroism spectral analysis; format: nucleic-acid assay; in short: as §6
[24] = Effect on hairpin-duplex DNA architecture at 10 mol.equiv by circular dichroism spectral analysis; in short: as §6

- Activity (Quadruplex DNA [1]): Active
- Activity (Quadruplex DNA [2]): Active
- ΔTm (Quadruplex DNA [3]): < 2 °C
- DC50 (Quadruplex DNA [4]): 7.8 µM
- DC50 (Quadruplex DNA [5]): 0.48 µM
- inhibition (Quadruplex DNA [6]): 100%
- Tm (Quadruplex DNA [7]): 68.6 °C
- Tm (Quadruplex DNA [8]): 67.7 °C
- Tm (Quadruplex DNA [9]): 68.1 °C
- Tm (Quadruplex DNA [10]): 76.5 °C
- Activity (Quadruplex DNA [20]): inactive
- Activity (Quadruplex DNA [21]): inactive
- Activity (Quadruplex DNA [22]): inactive
- Activity (Quadruplex DNA [23]): inactive
- Activity [24]: inactive
Compound: CC(C)(C)c1cc(/C=N/NC(=N)N)c(O)c(/C=C2/C(=O)Nc3c2ccc2ccccc32)c1.Cl
- IC50 (U2OS [11]): 12.5 µM
- IC50 (HeLa): 3.94 µM
- Activity (Quadruplex DNA [12]): Active
- Activity (Quadruplex DNA [13]): inactive
- Activity (Quadruplex DNA [14]): 16.4%
- Activity (Quadruplex DNA [15]): 15%
- Activity (U2OS [16]): Active
- Activity (U2OS [17]): Active
- Activity (U2OS [18]): Active
- fold change (FC) (U2OS [19]): 3

Source: ChEMBL document CHEMBL4402581, “Monohydrazone Based G-Quadruplex Selective Ligands Induce DNA Damage and Genome Instability in Human Cancer Cells” (J Med Chem, 2020)
